# The sample as a whole holds a higher share of hits than the screen did.
# GASC1 inh = blocks human GASC-1 (KDM4C) demethylase activity; inhibition, % at 12.5 µM; GST-KDM4C 2-372, H3K9me3 peptide, LANCE TR-FRET; actives 0.15% (n = 96,000);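 active means mean replicate inhibition above about 25%, with at least 55% of replicates also reaching it, limit read from the data, passing the limit was not always enough; inconclusive means only one of those two conditions met; inactive means neither condition met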
# Target sequence (Q9H3R0 2-372 limits assumed): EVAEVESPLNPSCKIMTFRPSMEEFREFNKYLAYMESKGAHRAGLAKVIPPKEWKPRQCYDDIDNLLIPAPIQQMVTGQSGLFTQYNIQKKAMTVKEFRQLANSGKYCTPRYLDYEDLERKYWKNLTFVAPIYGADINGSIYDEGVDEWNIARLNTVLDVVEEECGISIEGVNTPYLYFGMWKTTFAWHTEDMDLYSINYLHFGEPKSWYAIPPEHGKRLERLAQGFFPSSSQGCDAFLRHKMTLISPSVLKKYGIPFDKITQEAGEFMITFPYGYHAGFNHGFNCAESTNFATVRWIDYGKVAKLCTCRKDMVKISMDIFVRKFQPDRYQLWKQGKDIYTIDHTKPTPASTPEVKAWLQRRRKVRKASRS
#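 material = GST-tagged GASC-1 (JMJD2C) catalytic fragment, aa 2-372 | amount = enzyme final amount 10 nM | medium = HEPES buffer, pH 7.5, plus ascorbate | also added = H3K9me3 peptide substrate, Fe(II), 2-oxoglutarate | dosing = single dose | times = 30 min demethylation and 1 h detection at room temperature | detection = LANCE TR-FRET | read-out basis = Fall in 671/618 emission ratio as inhibition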
# IDH1 R132H inh = blocks human IDH1 R132H reductase activity | diaphorase/resazurin fluorescence, 60 min | inhibition, % at 10 µM | actives 0.18% (n = 70,000) | AID 624101; in the data active means inhibition above about 34%; inconclusive means no clear call, values can overlap the other calls; inactive means below about 11%;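 further: 0% = DMSO and 100% = no enzyme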
# T cruzi growth-1 = inhibitors of T. cruzi proliferation; actives 5.9% (n = 77,000); T. cruzi beta-gal in NIH3T3, GalScreen luminescence, 90 h; inhibition, % at 8.34 µM;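 active means mean inhibition above about 93%, with at least 55% of replicates each passing it, limit read from the data, passing the limit was not always enough; inconclusive means only one of those two conditions holds; inactive means neither condition holds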
# T cruzi growth-2 = blocks T. cruzi growth in NIH3T3 host cells; shares compounds with T cruzi growth-1; T. cruzi beta-gal in NIH3T3, GalScreen luminescence, 90 h; inhibition, % at 8.35 µM; actives 72% (n = 5,600);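 active means mean replicate inhibition above about 95% and at least 55% of replicates individually reaching it, limit read from the data; inconclusive means only one of the two criteria is met; inactive means neither criterion is met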
# T cruzi growth-3 = Trypanosoma cruzi proliferation inhibition | AID 651740 | T. cruzi beta-gal in NIH3T3, GalScreen luminescence, 90 h | actives 21% (n = 5,600) | shares compounds with T cruzi growth-1 | inhibition, % at 2.09 µM;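 active means mean inhibition above about 95%, with at least 55% of replicates also reaching it, limit read from the data; inconclusive means meets just one of the two conditions; inactive means meets neither condition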;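 further: plate controls were neutral control median for no effect and positive control median for full effect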
# NIH3T3 tox = kills mouse NIH/3T3 fibroblasts. shares compounds with T cruzi growth-1. NIH/3T3 viability, CellTiter-Glo ATP luminescence, 90 h. cytotoxicity (signal decrease), % at 8.35 µM. actives 14% (n = 5,600);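 active means mean signal decrease across replicates above about 35% based on untreated-well scatter, with enough replicates individually passing, limit read from the data; inconclusive means no rule stated though some were filed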;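 further: 0% = median of neutral control wells and 100% = median of positive control wells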
# 3T3 cytotox 2 = kills mouse NIH/3T3 fibroblasts; shares compounds with T cruzi growth-1; NIH/3T3 viability, CellTiter-Glo ATP luminescence, 90 h; inhibition, % at 24.9 µM; actives 56% (n = 5,600);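 active means mean loss of cell viability signal at or above a set limit, and enough replicates individually reaching it; inconclusive means meets only the mean limit or only the replicate share; inactive means meets neither condition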;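 further: 0% = median of neutral control wells and 100% = median of positive control wells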
# The depositor's hits bear a star; ? = inconclusive; . = no result given; ! = not confirmed by another sample.
SMILES,GASC1 inh,IDH1 R132H inh,T cruzi growth-1,T cruzi growth-2,T cruzi growth-3,NIH3T3 tox,3T3 cytotox 2
Cc1ccccc1-c1ccc([C@@H]2[C@H]3CN(S(=O)(=O)c4cn(C)cn4)CCCCN3[C@H]2CO)cc1,-2,.,126*,51,27,1,26*
COC(=O)c1ccccc1NC(=O)c1ccc(NC(=O)CSc2ccc(C)cc2)cc1,.,0,.,.,.,.,.
COc1ccccc1-n1c(SC(C)C(=O)N2CCCCC2)nc2ccc(I)cc2c1=O (stereo unspecified),.,0,.,.,.,.,.
C[C@@H]1CCCCO[C@H](CN(C)Cc2ccc(Cl)c(Cl)c2)[C@@H](C)CN([C@H](C)CO)C(=O)c2cc(NC(=O)Nc3cccc4ccccc34)ccc2O1,0,2,?,111*,75,-1,-12
O=C(Nc1ccccc1)N1CCCCN2[C@@H](CO)[C@H](c3ccc(C#Cc4ccccn4)cc3)[C@@H]2C1,0,.,72,.,.,.,.
O=C(NN=C1CCCCCC1)c1ccccn1,.,0,.,.,.,.,.
C/C=C/c1ccc2c(c1)O[C@H](CN(C)Cc1ccc(C(=O)O)cc1)[C@H](C)CN([C@H](C)CO)S2(=O)=O,15,2,.,.,.,.,.
C[C@@H]1CCCCO[C@@H](CN(C)Cc2ccc3c(c2)OCO3)[C@H](C)CN([C@@H](C)CO)C(=O)c2cc(N(C)C)ccc2O1,.,.,102*!,.,.,.,.
Cc1ccccc1N(CC(=O)Nc1cccc(Cl)c1Cl)S(C)(=O)=O,.,-1,.,.,.,.,.
C[C@H]1CN([C@@H](C)CO)S(=O)(=O)c2ccc(C3=CCCC3)cc2O[C@@H]1CN(C)Cc1ccccc1F,0,0,93,.,.,.,.
COc1cc2c(cc1NC(=O)CN(C)S(=O)(=O)c1ccc(Cl)cc1)oc1ccccc12,.,0,.,.,.,.,.
COc1cccc(C#Cc2ccc3c(c2)O[C@H](CN(C)S(=O)(=O)c2ccccc2F)[C@@H](C)CN([C@@H](C)CO)S3(=O)=O)c1,-4,1,118*,111*,116*,38*,27*
COc1ccc(S(=O)(=O)N(C)C[C@H]2OCc3ccccc3-c3c(n(C)c4ccccc34)C(=O)N([C@@H](C)CO)C[C@@H]2C)cc1,-3,.,60,.,.,.,.
O=C(CCCCCCC(=O)Nc1ccccc1O)N/N=C/c1cc(Br)cc(Br)c1O,.,-1,.,.,.,.,.
Cc1ccc(S(=O)(=O)Nc2ccc3c(c2)C(=O)N([C@@H](C)CO)C[C@@H](C)[C@H](CN(C)C(=O)Nc2cccc4ccccc24)OCCCC[C@@H](C)O3)cc1,-2,3,103*,109*,87,-9,-1
O=C(C1CCC1)N1CC[C@@H]2[C@@H](CO)Nc3ccc(-c4cccc(F)c4)cc3[C@@H]21,1,.,75,.,.,.,.
C/C=C/c1cnc2c(c1)C(=O)N([C@H](C)CO)C[C@@H](C)[C@H](CN(C)Cc1ccccc1F)O2,2,0,.,.,.,.,.
COc1ccc(NC(=O)Nc2ccc3c(c2)C(=O)N([C@@H](C)CO)C[C@@H](C)[C@H](CN(C)S(=O)(=O)c2ccc(Cl)cc2)OCCCC[C@@H](C)O3)cc1,0,1,113*,107*,107*,-18,15
C[C@H](O)C#Cc1ccc2c(c1)O[C@@H](CN(C)C(=O)Nc1ccccc1)[C@@H](C)CN([C@H](C)CO)S2(=O)=O,.,.,64,.,.,.,.
C[C@@H]1CN([C@H](C)CO)C(=O)c2cc(NC(=O)Nc3ccc(C(F)(F)F)cc3)ccc2O[C@@H](C)CCCCO[C@@H]1CN(C)C(=O)NC1CCCCC1,2,.,80,.,.,.,.
COc1cccc(NC(=O)CN(c2ccc(C)cc2C)S(C)(=O)=O)c1,.,0,.,.,.,.,.
N#C[C@H]1[C@@H](c2ccc(C#Cc3cccc(F)c3)cc2)[C@@H](CO)N1C(=O)C1CC1,0,.,85,.,.,.,.
C[C@H](CO)N1C[C@H](C)[C@@H](CN(C)Cc2ccc(Oc3ccccc3)cc2)Oc2c(NS(=O)(=O)c3ccc(Cl)cc3)cccc2C1=O,-2,.,102*,?,77,21,100*
C[C@H](CO)N1C[C@H](C)[C@H](CN(C)S(=O)(=O)c2ccccc2)OCCCC[C@H](C)Oc2ccc(NC(=O)Nc3cccc4ccccc34)cc2C1=O,-1,3,90,.,.,.,.
